From ChEMBL document CHEMBL1144245, “Discovery of 4-aryl-2-oxo-2H-chromenes as a new series of apoptosis inducers using a cell- and caspase-based high-throughput screening assay” (Bioorg Med Chem Lett, 2008)

Tests used:
[1] = Growth inhibition of human HCT 116 cells; type: functional
Summary of the method: (§1)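 Growth inhibition assay in T47D, HCT116 and SNU398 cells, run in 96-well format. GI50 reported as mean ± SEM of three or more experiments.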

[2] = tested on: SNU-398; experiment: Induction of apoptosis in human SNU398 cells assessed as caspase 3 activation by HTS assay; type: functional, cell-based
[3] = tested on: HCT-116; experiment: Induction of apoptosis in human HCT 116 cells assessed as caspase 3 activation by HTS assay; type: functional, cell-based
[4] = tested on: T47D; experiment: Induction of apoptosis in human T47D cells assessed as caspase 3 activation by HTS assay; type: functional, cell-based
[5] = tested on: SNU-398; experiment: Growth inhibition of human SNU398 cells; type: functional; summary of the method: as §1
[6] = tested on: T47D; experiment: Growth inhibition of human T47D cells; type: functional; summary of the method: as §1

| Structure (SMILES) | GI50 [1] [nM] | EC50 [2] [nM] | EC50 [3] [nM] | EC50 [4] [nM] | GI50 [5] [nM] | GI50 [6] [nM] |
| --- | --- | --- | --- | --- | --- | --- |
| COc1cc(-c2c(C#N)c(=O)oc3c2ccc2c3ccn2C)cc2c1OCO2 | 26 | 17 | 27 | 27 | 7.9 | 25 |
| COc1cc(-c2c(C#N)c(=O)oc3c2ccc2c3ccn2C)cc(Br)c1OC | 0.9 | 6 | 10 | 13 | 0.3 | 0.7 |
| COc1ccc2c(-c3cc(Br)c(OC)c(OC)c3)c(C#N)c(=O)oc2c1 |  | 26 | 41 | 42 |  |  |
| COc1cc(-c2c(C#N)c(=O)oc3cc(Cl)ccc23)cc(Br)c1OC |  | 5500 | 9400 | 6900 |  |  |
| COc1cc(-c2c(C#N)c(=O)oc3c2ccc2cnccc23)cc(Br)c1OC |  | 2500 | 4800 | 3000 |  |  |
| COc1cc(-c2c(C#N)c(=O)oc3cc(N)ccc23)cc(Br)c1OC | 630 | 490 | 990 | 820 | 440 | 630 |
| COc1cccc(-c2c(C#N)c(=O)oc3c2ccc2c3ccn2C)c1 |  | 17 | 20 | 43 |  |  |
| Cn1ccc2c3oc(=O)c(C#N)c(-c4cccc(Br)c4)c3ccc21 |  | 9.6 | 14 | 24 |  |  |
| COc1cc(OC)cc(-c2c(C#N)c(=O)oc3c2ccc2c3ccn2C)c1 |  | 13 | 20 | 24 |  |  |
| COc1cc(C2C(C#N)=C(N)Oc3cc(N(C)C)ccc32)cc2c1OCO2 (stereo not given) |  |  |  | 73 |  |  |
| Cc1cncc(-c2c(C#N)c(=O)oc3c2ccc2c3ccn2C)c1 |  | 14 | 16 | 19 |  |  |
| COc1cc(-c2c(C#N)c(=O)oc3cc(N(C)C)ccc23)cc(Br)c1OC | 460 | 260 | 400 | 280 | 150 | 620 |
| COc1cc(OC)cc(-c2c(C#N)c(=O)oc3cc(OC)ccc23)c1 |  | 15 | 18 | 17 |  |  |
| COc1cccc(-c2c(C#N)c(=O)oc3cc(OC)ccc23)c1 |  | 29 | 59 | 53 |  |  |
| Cn1ccc2c3oc(=O)c(C#N)c(-c4cccc([N+](=O)[O-])c4)c3ccc21 |  | 9.5 | 13 | 43 |  |  |
